Active and inactive are the calls of the source.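 The calls were made as follows, unless noted: active = current rise at least 3 SD above the untreated control mean in each of two repeat wells; inactive = the rest.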
These compounds were tested against Potassium voltage-gated channel subfamily KQT member 2 (Rattus norvegicus) (UniProt O88943) (assay: rat KCNQ2 channel potentiation, selectivity assay for KCNQ1 potentiator project, KCNQ2-CHO-K1 cells (AID 493009;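 active = mean duplicate potentiation above the buffer control mean plus 5 SD of buffer wells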;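 also: assay conditions were tuned for KCNQ1 rather than KCNQ2 modulators; signal is max minus min fluorescence divided by baseline after thallium stimulus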)). Settings: FluxOR thallium flux fluorescence, at 10 µM; stronger effect = higher value, scaled: buffer 0, activator control 100.
Potassium voltage-gated channel subfamily KQT member 2 (Rattus norvegicus), sequence (O88943 whole entry, looked up): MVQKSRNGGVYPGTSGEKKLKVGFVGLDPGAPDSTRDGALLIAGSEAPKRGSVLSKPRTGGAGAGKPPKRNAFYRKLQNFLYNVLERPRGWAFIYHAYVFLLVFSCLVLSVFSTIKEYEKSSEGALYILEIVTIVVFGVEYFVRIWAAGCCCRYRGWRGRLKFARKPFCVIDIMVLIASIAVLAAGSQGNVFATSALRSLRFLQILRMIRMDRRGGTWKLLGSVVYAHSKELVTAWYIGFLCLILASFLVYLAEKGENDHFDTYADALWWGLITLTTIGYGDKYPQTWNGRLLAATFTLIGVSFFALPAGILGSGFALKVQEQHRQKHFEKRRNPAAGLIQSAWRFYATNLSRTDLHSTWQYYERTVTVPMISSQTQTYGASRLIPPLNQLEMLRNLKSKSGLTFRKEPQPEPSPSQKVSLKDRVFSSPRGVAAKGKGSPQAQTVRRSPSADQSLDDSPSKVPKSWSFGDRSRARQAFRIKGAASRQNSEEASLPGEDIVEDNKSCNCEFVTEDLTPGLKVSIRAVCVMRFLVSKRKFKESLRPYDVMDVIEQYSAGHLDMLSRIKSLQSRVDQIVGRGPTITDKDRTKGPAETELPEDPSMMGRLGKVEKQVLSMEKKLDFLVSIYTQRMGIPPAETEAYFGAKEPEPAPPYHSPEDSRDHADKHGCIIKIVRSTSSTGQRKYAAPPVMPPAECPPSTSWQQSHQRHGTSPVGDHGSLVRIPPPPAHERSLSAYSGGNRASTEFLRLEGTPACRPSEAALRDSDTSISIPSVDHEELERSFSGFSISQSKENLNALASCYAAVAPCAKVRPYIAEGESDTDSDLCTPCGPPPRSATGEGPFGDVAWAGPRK
In the case of `CC1(C)N=C(N)NC(Nc2cccc(Br)c2)=N1`, the outcome is reported as “inactive”. With `Cc1ccc(-c2nc3ccccc3o2)cc1NC(=S)NC(=O)c1cc2ccccc2o1` the outcome was “inactive”. In the case of `Cc1cc(=O)oc2cc(OCC3CC(c4ccccc4Cl)=NO3)ccc12` (stereo not drawn), the outcome is reported as “inactive”. For `CCc1ccccc1NC(=O)C1CCN(C(=O)N2CCOc3ccccc32)CC1`, the outcome was “inactive”. With `C=CCn1c(O)c(N=NC(=S)Nc2ccc(OC)c(Cl)c2)c2ccccc21` the potentiation was 215% (active). In the case of `O=S(=O)(Nc1ccccc1Cl)c1ccc(NS(=O)(=O)c2cccs2)cc1`, the outcome is reported as “inactive”. For `CCn1c(=S)[nH]c2sc3c(c2c1=O)CCCC3`, the potentiation was 383% (active). For `O=C(NC(=S)N1CCc2ccccc21)c1ccccc1Br`, the potentiation was 490% (active). For `Cc1c(/C=N\NC(=O)c2ccc(F)cc2)cnn1C`, the outcome was “inactive”. With `O=C(O)CCSc1ncnc2sc(-c3ccccc3)cc12` the potentiation was 220% (active). With `CN(CCCNC(=O)CSc1cc(=O)n(C)c2ccc(Cl)cc12)Cc1ccccc1` the outcome was “inactive”. With `O=C(NC(=S)N1CCN(c2ccc(Cl)cc2[N+](=O)[O-])CC1)c1cccs1` the potentiation was 244% (active). With `C/C(=N\NC(=O)C(C)Sc1ccccc1)c1ccc([N+](=O)[O-])cc1` (stereo not drawn) the outcome was “inactive”. For `Cn1c(O)c(N=Nc2nc(-c3ccccc3)cs2)c2ccccc21`, the potentiation was 677% (active). With `Cc1nn(CC(=O)NC(C)c2ccccc2)c(=O)c2ccccc12` (stereo not drawn) the potentiation was 172% (active). For `S=c1nc(-c2ccccc2)[nH]n1-c1ccccc1`, the potentiation was 532% (active). `COc1ccc(NC(=O)CCCSc2nc(-c3ccco3)cc(C(F)(F)F)n2)cc1OC` was tested, and the outcome was “inactive”. `C/C(N)=C(/C#N)C(=O)COc1ncnc2ccc(Br)cc12` was tested, and the outcome was “inactive”. With `O=C(Nc1ccc(Cl)cn1)c1cccc(S(=O)(=O)N2CCOCC2)c1` the outcome was “inactive”. For `CCCCCNC(=O)Cn1c(=O)c2c(ncn2CC(C)C)n(Cc2ccccc2)c1=O`, the outcome was “inactive”. In the case of `Cc1ccccc1NS(=O)(=O)c1ccc2[nH]cc(C(=O)N(C)Cc3ccco3)c(=O)c2c1`, the outcome is reported as “inactive”. With `COc1ccc(C)cc1NC(=O)C1C2C=CC(C2)C1C(=O)O` (stereo not drawn) the outcome was “inactive”. In the case of `COc1ccc(C(=O)O/N=C(\N)c2ccccc2Cl)cc1OC`, the outcome is reported as “inactive”. With `O=C(c1ccccc1NS(=O)(=O)c1ccc(Br)cc1)N1CCOCC1` the potentiation was 326% (active). With `CC/C(=N/NC(=O)c1ccc(Br)o1)c1ccc(Cl)cc1` the outcome was “inactive”. In the case of `O=[N+]([O-])c1ccc(Nc2ccc(Cl)cc2)nc1`, the potentiation is reported as 166% (active). With `COC(=O)c1c(NC(=S)Nc2ccccc2Cl)sc(C)c1C` the outcome was “inactive”. In the case of `CCN(CC)CC(O)Cn1c2ccccc2c2ccccc21` (stereo not drawn), the outcome is reported as “inactive”. In the case of `Cc1ccc(/C=C/C(=O)c2ccccc(=O)c2O)cc1C`, the potentiation is reported as 276% (active). In the case of `O=C(NC(=S)Nc1nc2ccc(F)cc2s1)c1ccco1`, the potentiation is reported as 331% (active). For `S=c1[nH]cnc2scc(-c3ccccc3)c12`, the potentiation was 205% (active). With `CC(C)(C)NC(=O)C(=O)NNC(=O)c1cccc(Br)c1` the potentiation was 229% (active). `CCOC(=O)C1(CCCc2ccccc2)CCN(Cc2cnc(C)s2)CC1` was tested, and the outcome was “inactive”. In the case of `COc1cccc(-c2cn(-c3cccc(C(F)(F)F)c3)c(=S)[nH]2)c1`, the outcome is reported as “inactive”. For `CN(C(=S)NC(=O)c1ccccc1)C1CCCCC1`, the potentiation was 186% (active). In the case of `COc1ccc(Cc2nnc(NC(=O)C3CC(=O)N(c4ccccc4)C3)s2)cc1OC` (stereo not drawn), the outcome is reported as “inactive”. With `Cc1ccccc1OCc1nnc(SCCN2CCCC2)n1-c1ccccc1` the outcome was “inactive”. With `CCOc1ccc(N2CC(C(=O)Nc3cc(Cl)ccc3-n3cncn3)CC2=O)cc1` (stereo not drawn) the outcome was “inactive”. `COC(=O)c1ccc(NC(=S)NC(=O)c2c(Cl)cnn2C)cc1` was tested, and the outcome was “inactive”.

Each compound was assayed against Potassium voltage-gated channel subfamily KQT member 1 (Homo sapiens) (UniProt P51787) (assay: KCNQ1 channel current potentiators, confirmation, orthogonal assay for KCNQ1 potentiator project, IonWorks patch clamp, KCNQ1-CHO cells (AID 493184)). Settings: automated patch clamp current, at 10 µM; stronger effect = higher value.
Potassium voltage-gated channel subfamily KQT member 1 (Homo sapiens), sequence (P51787 whole entry, looked up): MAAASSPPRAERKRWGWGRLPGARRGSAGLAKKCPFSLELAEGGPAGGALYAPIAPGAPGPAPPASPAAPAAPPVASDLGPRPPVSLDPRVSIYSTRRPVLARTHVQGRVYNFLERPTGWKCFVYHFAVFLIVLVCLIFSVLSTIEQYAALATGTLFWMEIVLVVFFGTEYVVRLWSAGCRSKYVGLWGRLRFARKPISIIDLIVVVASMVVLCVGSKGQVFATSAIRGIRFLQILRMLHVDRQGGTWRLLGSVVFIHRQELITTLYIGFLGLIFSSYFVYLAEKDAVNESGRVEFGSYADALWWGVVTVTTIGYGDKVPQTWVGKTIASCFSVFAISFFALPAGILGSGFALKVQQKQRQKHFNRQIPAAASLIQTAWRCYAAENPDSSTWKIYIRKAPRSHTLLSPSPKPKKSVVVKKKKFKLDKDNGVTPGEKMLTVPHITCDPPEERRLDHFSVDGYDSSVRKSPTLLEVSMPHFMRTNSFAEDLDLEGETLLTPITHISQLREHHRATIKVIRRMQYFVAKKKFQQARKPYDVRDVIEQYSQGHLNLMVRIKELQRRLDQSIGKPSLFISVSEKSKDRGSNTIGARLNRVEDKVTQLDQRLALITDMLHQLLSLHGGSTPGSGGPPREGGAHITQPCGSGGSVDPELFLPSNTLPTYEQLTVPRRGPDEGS
In short: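 Material: KCNQ1-expressing CHO cells; doses: 10 µM final, single point; probe or stimulus: voltage step from -90 mV holding to +40 mV, 2,000 ms; signal: automated voltage clamp, amphotericin B perforated patch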
With `CC1(C)N=C(N)NC(Nc2cccc(Br)c2)=N1` the outcome was “inactive”. `Cc1ccc(-c2nc3ccccc3o2)cc1NC(=S)NC(=O)c1cc2ccccc2o1` was tested, and the outcome was “inactive”. For `Cc1cc(=O)oc2cc(OCC3CC(c4ccccc4Cl)=NO3)ccc12` (stereo not drawn), the outcome was “inactive”. In the case of `CCc1ccccc1NC(=O)C1CCN(C(=O)N2CCOc3ccccc32)CC1`, the outcome is reported as “inactive”. With `C=CCn1c(O)c(N=NC(=S)Nc2ccc(OC)c(Cl)c2)c2ccccc21` the outcome was “inactive”. In the case of `O=S(=O)(Nc1ccccc1Cl)c1ccc(NS(=O)(=O)c2cccs2)cc1`, the outcome is reported as “inactive”. With `CCn1c(=S)[nH]c2sc3c(c2c1=O)CCCC3` the outcome was “inactive”. In the case of `O=C(NC(=S)N1CCc2ccccc21)c1ccccc1Br`, the outcome is reported as “inactive”. For `Cc1c(/C=N\NC(=O)c2ccc(F)cc2)cnn1C`, the outcome was “inactive”. For `O=C(O)CCSc1ncnc2sc(-c3ccccc3)cc12`, the outcome was “inactive”. With `CN(CCCNC(=O)CSc1cc(=O)n(C)c2ccc(Cl)cc12)Cc1ccccc1` the outcome was “inactive”. `O=C(NC(=S)N1CCN(c2ccc(Cl)cc2[N+](=O)[O-])CC1)c1cccs1` was tested, and the outcome was “inactive”. `C/C(=N\NC(=O)C(C)Sc1ccccc1)c1ccc([N+](=O)[O-])cc1` (stereo not drawn) was tested, and the outcome was “inactive”. `Cn1c(O)c(N=Nc2nc(-c3ccccc3)cs2)c2ccccc21` was tested, and the outcome was “inactive”. In the case of `Cc1nn(CC(=O)NC(C)c2ccccc2)c(=O)c2ccccc12` (stereo not drawn), the outcome is reported as “inactive”. For `S=c1nc(-c2ccccc2)[nH]n1-c1ccccc1`, the outcome was “inactive”. For `COc1ccc(NC(=O)CCCSc2nc(-c3ccco3)cc(C(F)(F)F)n2)cc1OC`, the outcome was “inactive”. With `C/C(N)=C(/C#N)C(=O)COc1ncnc2ccc(Br)cc12` the outcome was “inactive”. `O=C(Nc1ccc(Cl)cn1)c1cccc(S(=O)(=O)N2CCOCC2)c1` was tested, and the outcome was “inactive”. For `CCCCCNC(=O)Cn1c(=O)c2c(ncn2CC(C)C)n(Cc2ccccc2)c1=O`, the outcome was “inactive”. In the case of `Cc1ccccc1NS(=O)(=O)c1ccc2[nH]cc(C(=O)N(C)Cc3ccco3)c(=O)c2c1`, the outcome is reported as “inactive”. For `COc1ccc(C)cc1NC(=O)C1C2C=CC(C2)C1C(=O)O` (stereo not drawn), the outcome was “inactive”. For `COc1ccc(C(=O)O/N=C(\N)c2ccccc2Cl)cc1OC`, the outcome was “inactive”. With `O=C(c1ccccc1NS(=O)(=O)c1ccc(Br)cc1)N1CCOCC1` the outcome was “inactive”. With `CC/C(=N/NC(=O)c1ccc(Br)o1)c1ccc(Cl)cc1` the outcome was “inactive”. For `O=[N+]([O-])c1ccc(Nc2ccc(Cl)cc2)nc1`, the outcome was “inactive”. For `COC(=O)c1c(NC(=S)Nc2ccccc2Cl)sc(C)c1C`, the outcome was “inactive”. For `CCN(CC)CC(O)Cn1c2ccccc2c2ccccc21` (stereo not drawn), the outcome was “inactive”. `Cc1ccc(/C=C/C(=O)c2ccccc(=O)c2O)cc1C` was tested, and the outcome was “inactive”. In the case of `O=C(NC(=S)Nc1nc2ccc(F)cc2s1)c1ccco1`, the outcome is reported as “inactive”. In the case of `S=c1[nH]cnc2scc(-c3ccccc3)c12`, the outcome is reported as “inactive”. In the case of `CC(C)(C)NC(=O)C(=O)NNC(=O)c1cccc(Br)c1`, the outcome is reported as “inactive”. For `CCOC(=O)C1(CCCc2ccccc2)CCN(Cc2cnc(C)s2)CC1`, the outcome was “inactive”. `COc1cccc(-c2cn(-c3cccc(C(F)(F)F)c3)c(=S)[nH]2)c1` was tested, and the outcome was “inactive”. For `CN(C(=S)NC(=O)c1ccccc1)C1CCCCC1`, the outcome was “inactive”. `COc1ccc(Cc2nnc(NC(=O)C3CC(=O)N(c4ccccc4)C3)s2)cc1OC` (stereo not drawn) was tested, and the outcome was “inactive”. With `Cc1ccccc1OCc1nnc(SCCN2CCCC2)n1-c1ccccc1` the outcome was “inactive”. With `CCOc1ccc(N2CC(C(=O)Nc3cc(Cl)ccc3-n3cncn3)CC2=O)cc1` (stereo not drawn) the outcome was “inactive”. `COC(=O)c1ccc(NC(=S)NC(=O)c2c(Cl)cnn2C)cc1` was tested, and the outcome was “inactive”.
